Laboratory results: ChEMBL document CHEMBL4513216, “Probing the Open Global Health Chemical Diversity Library for Multistage-Active Starting Points for Next-Generation Antimalarials” (ACS Infect Dis, 2020)

Test: Toxicity liver stage against HepG2, at 10uM
Format: cell-based
Design: test concentration 10 uM, cell line HepG2-A16-CD81EGFP
Settings: human, HepG2-A16-CD81EGFP cells; read-out: INHIBITION
Outline: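 Uninfected HepG2-A16-CD81EGFP cells, 3 × 10^3 per well, 1536-well, plated on prespotted compound at 10 μM final, parasite-free screening media added to match infected plates; puromycin 10 μM positive, DMSO 0.5% negative; run in parallel with 48 h PbLuc assay at 37 °C, 5% CO2; viability by CellTiter-Glo luminescence, normalized to controls.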

Row | Structure (SMILES) | cytotoxicity at 10 µM [%]
1 | Fc1ccc(CN2CCOC[C@H](Oc3cccnc3)C2)cc1 | 7.35
2 | COCC(=O)N1CCN(C(C)=O)C[C@@H]1C(=O)OC | 2.43
3 | CCCNC(=O)C1CCCN(c2ccc3nncn3n2)C1 (configuration not stated) | 10.7
4 | O=C(O)CCn1ccc(=O)c2cc(F)ccc21 | 1.09
5 | CCCNC(=O)CSc1nnc2[nH]c(=O)c3c(n12)CCCC3 | -83.3
6 | CCOc1ccc(S(=O)(=O)NCCCc2ccc(N(C)C)cc2)cc1C | 0.279
7 | O=C(NCC(O)c1ccsc1)Nc1cccs1 (configuration not stated) | -8.29
8 | O=C(Nc1cccc(OC(F)F)c1)C1CN(S(=O)(=O)C2CC2)C1 | 0.696
9 | O=S(=O)(NCCC(O)c1cccs1)c1c(F)cccc1F (configuration not stated) | -0.00815
10 | O=C(Nc1nc2c(s1)CN(S(=O)(=O)C1CC1)CC2)C1CC1 | -0.849
11 | CN(C)C(=O)c1ccc2ccc(N3CCN(CC4CC4)CC3)n2c1 | 4.14
12 | COc1ccc(C(=O)N2CCO[C@H]3[C@@H](OCC4CC4)CC[C@@H]32)cc1F | 19.1
13 | CCN1C(=O)CC(c2cccnc2)C12CCN(c1ncc(F)cn1)CC2 (configuration not stated) | -8.59
14 | CCOC1CC2(CCN(c3cnccn3)CC2)c2ccccc21 (configuration not stated) | 5.54
15 | Cc1ccc(C(=O)N2C[C@@H]3CN(S(C)(=O)=O)CCO[C@@H]3C2)o1 | -2.42
16 | CN(C)C(=O)c1cc2c(nc1NCC1CC1)CCN(CC1CC1)CC2 | 7.54
17 | O=C(COc1coc(CN2CCCCC2)cc1=O)c1ccc(Cl)cc1 | 3.13
18 | Cc1nc2c(N3CCN(Cc4ccccc4)CC3)nc(N)nc2n1C | 5.61
19 | CCN(Cc1c(C)nn(CC)c1C)S(=O)(=O)c1cnn(C)c1C | 9.65
20 | CN(C)S(=O)(=O)N1CCCCCC1c1cc(-c2ccc(F)cc2)no1 (configuration not stated) | 10.6
21 | COc1ccccc1CN1CCC(c2nccc(C)n2)C1 (configuration not stated) | 3.44
22 | CC(=O)N1CCC(C)(c2cc(C(=O)NCC(C)(C)C)nc(C)n2)CC1 | 6.93

Row | Structure (SMILES) | cytotoxicity at 10 µM [%]
23 | COc1ccc(CN2CC[C@H](NC(C)=O)[C@@H](O)CC2)c(F)c1 | -11.1
24 | CC(=O)N1CCCC1c1cccc(Cc2ccccc2Cl)n1 (configuration not stated) | 1.58
25 | CC(C)n1ccnc1CN1CCOC(C)(C(=O)N2CCOCC2)C1 (configuration not stated) | -8.58
26 | Oc1nc(N2CCOCC2)nc2c1CCN(Cc1ccc(F)cc1)CC2 | -4.14
27 | O=C(N[C@@H]1CCC[C@@H](n2ccnc2)[C@@H]1O)c1ccc2c(c1)CCCC2 | -11.3
28 | CS(=O)(=O)N1Cc2ccccc2CC2(CCN(Cc3ccncc3)C2)C1 (configuration not stated) | 4.59
29 | COc1ccccc1/C=C/CNCC1CCc2nncn2C1 (configuration not stated) | 3.91
30 | O=C(NCC1CCS(=O)(=O)C1)N(Cc1ccco1)C1CC1 (configuration not stated) | -136
31 | CC(C)c1nn(C)c(Cl)c1CNCCn1cccn1 | -9.11
32 | COCCN(Cc1ccccn1)C(=O)Nc1cccnc1N1CCCC1 | 4.03
33 | Cc1noc(C2CCN(Cn3cc(Cl)cn3)CC2)n1 | -11.1
34 | COc1ccc(OC)c(CCNC(=O)CCC2CCCO2)c1 (configuration not stated) | 2.34
35 | O=C(CN1CCCC1COc1ccccc1)NCc1ccccn1 (configuration not stated) | -0.764
36 | CCC1(CNC(=O)NC(c2nnc3n2CCC3)C(C)C)CCC1 (configuration not stated) | 0.864
37 | Cc1cc(F)ccc1-n1cc(O)c(C(N)=O)n1 | -9.55
38 | COc1ccc(N(C(=O)c2ccc(C)nc2)C(C)C)cc1F | -3.17
39 | CCC(CC)n1ncc(C(=O)NS(=O)(=O)c2ccsc2)c1C | -3.01
40 | CCC(CC)CNCC1(S(C)(=O)=O)CCOCC1 | 0.354
41 | Cc1nccn1-c1ccc(CNC(=O)c2ccc(O)nc2)cn1 | 1.75
42 | Cn1cccc(NC(=O)N2CCC(COCc3ccccc3)C2)c1=O (configuration not stated) | 3.67
43 | O=C(NCCc1nnc2n1CCC2)N1CCC2(CCCCC2)C1 | 14.7
44 | FC(F)(F)c1cccc(C2(CNCc3ccncc3)CCOCC2)c1 | -6.98

Row | Structure (SMILES) | cytotoxicity at 10 µM [%]
45 | O=C(c1cccc(NCCO)c1)N1CCOCC1 | -11
46 | Cc1noc([C@]23COC[C@H]2CN(C(=O)Cc2ccsc2)C3)n1 | -95.9
47 | CCOCC(=O)N1CCC2(CC1)CC(c1ccccc1)CO2 (configuration not stated) | -113
48 | O=C(Cc1ccco1)N1C[C@H]2CCC[C@@]2(COCc2cccnc2)C1 | -115
49 | COCCNC(=O)[C@H]1CO[C@H]2CCN(Cc3cccs3)C[C@H]2C1 | -108
50 | O=C(c1ccoc1)N1CC[C@@H]2O[C@@H](COCC3CCOCC3)CC[C@@H]21 | -76.2
51 | CC(C)NC(=O)N1CCC2(COCc3cnc(-c4cccnc4)nc32)C1 (configuration not stated) | 1.77
52 | COc1cc(-c2cc(=O)[nH]cn2)cc(OC)c1OC | -12.5
53 | O=C(CNCc1ccccc1Cn1cccn1)Nc1cnccn1 | 8.11
54 | Cc1cc(N2CCC3(CCCN(CCO)C3=O)C2)nc(C)c1C#N (configuration not stated) | 7.41
55 | Cc1nc(CC(=O)N2CCCC2c2nc(-c3ccccc3)no2)cs1 (configuration not stated) | 7.01
56 | Cc1cccc(CN2CCN(C(=O)N(C)C)[C@@H]3CS(=O)(=O)C[C@@H]32)n1 | 0.00559
57 | CCc1oc(C(=O)N(C)Cc2ccncc2)cc1CN(CC)CC | -1.81
58 | Cn1cc(CN(CC2(O)CCNC2)C2CCCCC2)cn1 (configuration not stated) | 17.8
59 | CC(C)c1nc(CCN(C)c2nccc(N3CCCC(O)C3)n2)no1 (configuration not stated) | -12
60 | CSCCCN1CC[C@@]2(O)CCN(c3ncccn3)C[C@H]2C1 | -4.53
61 | Cc1nn(C)c(C)c1CN(C(=O)c1cc(Cl)c[nH]c1=O)C(C)C | -3.25
62 | NCc1cn(CC2CCCN(C(=O)NCCc3ccc(F)cc3)C2)nn1 (configuration not stated) | 17.2
63 | CCn1c(C2CCCNC2)nn(Cc2ccc(C(=O)NC)o2)c1=O (configuration not stated) | 8.25
64 | Cc1nccn1-c1ccc(N2CCC(NC(C)CC(C)C)CC2)cc1 (configuration not stated) | 1.71
65 | COc1cccc2c1OCCCN(c1nc3c(c(=O)[nH]1)CCNCC3)C2 | -5.24
66 | CCNc1ncc(C(=O)NCc2ccc(F)c(C(F)(F)F)c2)cn1 | -5.96

Row | Structure (SMILES) | cytotoxicity at 10 µM [%]
67 | CCc1ccccc1OC1CN(C(=O)c2ccsc2)C1 | 7.46
68 | COc1ccc(-c2n[nH]cc2CN(C)CCC2CCOCC2)cc1F | -6.57
69 | CCN(CC)S(=O)(=O)c1ccc(NC(=O)C(C)(C)C)cc1 | 9.22
70 | COCc1nc(CNC2CCSC2)no1 (configuration not stated) | -1.37
71 | C=Cc1cccc(CN2CCCn3nc(CNS(C)(=O)=O)cc3C2)c1 | 3.15
72 | c1csc(CN2CCCN(c3ncnc4[nH]ccc34)CC2)c1 | 5.51
73 | Cc1ccc(N2CCN(C(=O)CCc3n[nH]c(C)c3C)CC2=O)cc1 | 4.78
74 | O=C1NCC2(CCCN(C(=O)c3ccc4c(c3)CCCO4)CC2)O1 (configuration not stated) | -19.7
75 | CCNC(=O)CCN1CCC(c2cc(N3CCOCC3)nc(C)n2)CC1 | -10.8
76 | Cc1ccc2c(c1)c(CNC(=O)C1CC(=O)N(C3CCCC3)C1)nn2C (configuration not stated) | -19.9
77 | Cc1cc(C)n(CC(=O)N(C)Cc2csc(-c3cccs3)n2)c(=O)n1 | 32.2
78 | COc1cccc(N2CCN(Cc3ccc(NC(C)=O)cc3)CC2=O)c1 | -15.4
79 | CCOCn1cc(NC(=O)C2CCN(S(C)(=O)=O)CC2)cn1 | -10.7
80 | CS(=O)(=O)N1CCC(O)(Cn2c(C3CC3)nc3ccccc3c2=O)CC1 | 3.06
81 | CC(C)(C)OC(=O)N1CCN(C(=O)CCn2cccn2)CC1 | -14.6
82 | CC(C)n1cc(CN2CCCN(C(=O)C(C)n3cccn3)CC2)cn1 (configuration not stated) | -17.9
83 | Cc1nn(C)c(Cl)c1C1CCCN1C(=O)c1ccncc1 (configuration not stated) | -11.2
84 | CN1CCN(c2cc(CNC(=O)c3ccc(Cl)o3)ccn2)CC1 | -9.69
85 | CN(C)c1ccc(C(=O)N2CCCC(n3cccn3)C2)cn1 (configuration not stated) | -11.5
86 | Cc1cnc(CNC(=O)N(CCCO)C2CCc3ccccc32)s1 (configuration not stated) | -17.2
87 | CCCOc1cc(C)ccc1NC(=O)N(C)Cc1cnn(C)c1 | -11.1
88 | NC(=O)N1CCC(C(=O)NCc2nncn2-c2ccccc2)CC1 | -18.7

Row | Structure (SMILES) | cytotoxicity at 10 µM [%]
89 | Cc1nc(C)n(C2CCCN(C(=O)c3ncoc3C(C)C)C2)n1 (configuration not stated) | -17
90 | c1cnnc(NCC2CN(CCN3CCCCC3)CCO2)c1 (configuration not stated) | -11.9
91 | CCn1c(C)cc(C(=O)N2CCCC(n3nc(C)nc3C)C2)c1C (configuration not stated) | -11.4
92 | Cc1cccc(-c2nc(CN3CCc4c(ncn4C)C3)no2)c1 | -9.42
93 | Cc1cnn(CCC(=O)N2CCCC(c3nc(C)no3)C2)c1 (configuration not stated) | -1.59
94 | Fc1cnc(N2CCO[C@H]3[C@H](OCC4CCOCC4)CC[C@@H]32)nc1 | 10.7
95 | O=C([C@@H]1CCO[C@@H]2CCN(Cc3ccsc3)C[C@@H]21)N1CCCC1 | -81.4
96 | Cc1cccc(CN2C(=O)C[C@H]3[C@@H]2CCN3Cc2ccccn2)n1 | 6.97
97 | CCN1CCC2(CCN(Cc3ccc(OC)cc3)CC2)C1=O | -0.0368
98 | Cc1nc(N2CCOCC2)nc2c1CCN(Cc1nccn1C)CC2 | -125
99 | Cn1nccc1-c1nnn2c1COC(CNCc1nccs1)C2 (configuration not stated) | -1.07
100 | O=C(NC1CC1)[C@H]1C[C@H]2OCC[C@H]2N(Cc2ccc3ccccc3n2)C1 | -62.6
101 | CN(C)[C@@H]1CCN(C(=O)c2ccsc2)[C@H]1Cc1cccnc1 | -66.7
102 | CN(C[C@@H]1CCC[C@@H]2CN(c3ncccn3)C[C@@H]21)C1CC1 | 5.18
103 | CC(=O)N1CC(=O)N(c2ccccc2)CC12CCN(Cc1ccoc1)C2 (configuration not stated) | -1.51
104 | CS(=O)(=O)N1CC[C@H]2OCC[C@@]2(C(=O)NCCc2ccccn2)C1 | -101
105 | CS(=O)(=O)NC[C@]12COC[C@H]1CN(Cc1ccc3c(c1)OCO3)C2 | -106
106 | CC(C)NCC1(COc2ccccc2)C[C@@H](O)[C@@H](O)C1 (some centres not stated) | 0.67
107 | CC(=O)N1C[C@H]2CC[C@@H](C1)N(S(=O)(=O)c1ccc(C#N)cc1Cl)C2 | 1.33
